test system: SNB-19; assay: Growth inhibition of human SNB-19 cells assessed as cell growth at 10 uM incubated for 48 hrs by sulforhodamine B assay relative to control; assay type: functional; conditions: read-out: Activity
In short: (§1)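 Run by the NCI Developmental Therapeutics Program as part of its 60-line human tumour panel. Each compound tested at a single 10 µM dose. Growth expressed as % relative to untreated control cells (100%).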

First: CC(=O)c1ccc2c(N)c(C(=O)Nc3ccccc3)sc2n1
Second: Cc1cccc(NC(=O)c2sc3nc4c(cc3c2N)CN(Cc2ccccc2)CC4)c1
The growth at 10 µM of the first is lower: 105% for the first, 110% for the second.

test system: OVCAR-8; assay: Growth inhibition of human OVCAR-8 cells assessed as cell growth at 10 uM incubated for 48 hrs by sulforhodamine B assay relative to control; assay type: functional; conditions: read-out: Activity; in short: as §1

Going from CC(=O)c1ccc2c(N)c(C(=O)Nc3ccccc3)sc2n1 to Cc1cccc(NC(=O)c2sc3nc4c(cc3c2N)CN(Cc2ccccc2)CC4)c1, the growth at 10 µM falls from 100% to 98.2%.

test system: OVCAR-4; assay: Growth inhibition of human OVCAR-4 cells assessed as cell growth at 10 uM incubated for 48 hrs by sulforhodamine B assay relative to control; assay type: functional; conditions: read-out: Activity; in short: as §1

Compared with CC(=O)c1ccc2c(N)c(C(=O)Nc3ccccc3)sc2n1, Cc1cccc(NC(=O)c2sc3nc4c(cc3c2N)CN(Cc2ccccc2)CC4)c1 is higher in growth at 10 µM: 84.2% for the first, 105% for the second.

test system: SF-268; assay: Growth inhibition of human SF-268 cells assessed as cell growth at 10 uM incubated for 48 hrs by sulforhodamine B assay relative to control; assay type: functional; conditions: read-out: Activity; in short: as §1

Compared with CC(=O)c1ccc2c(N)c(C(=O)Nc3ccccc3)sc2n1, Cc1cccc(NC(=O)c2sc3nc4c(cc3c2N)CN(Cc2ccccc2)CC4)c1 is lower in growth at 10 µM: 112% for the first, 103% for the second.

test system: T47D; assay: Growth inhibition of human T47D cells assessed as cell growth at 10 uM incubated for 48 hrs by sulforhodamine B assay relative to control; assay type: functional; conditions: read-out: Activity; in short: as §1

First: CC(=O)c1ccc2c(N)c(C(=O)Nc3ccccc3)sc2n1
Second: Cc1cccc(NC(=O)c2sc3nc4c(cc3c2N)CN(Cc2ccccc2)CC4)c1
The growth at 10 µM of the first is lower: 93.7% for the first, 98.6% for the second.

test system: DU-145; assay: Growth inhibition of human DU-145 cells assessed as cell growth at 10 uM incubated for 48 hrs by sulforhodamine B assay relative to control; assay type: functional; conditions: read-out: Activity
In short: (§2)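 NCI Developmental Therapeutics Program NCI60 panel. Compounds that were active in the 10 µM one-dose screen went on to dose–response testing. Growth at each concentration is expressed relative to untreated control (100%). GI50 (concentration giving 50% of maximal inhibition of proliferation) and TGI (concentration giving total growth inhibition) were derived from the curves.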

First: CC(=O)c1ccc2c(N)c(C(=O)Nc3ccccc3)sc2n1
Second: Cc1cccc(NC(=O)c2sc3nc4c(cc3c2N)CN(Cc2ccccc2)CC4)c1
The growth at 10 µM of the first is higher: 107% for the first, 89.3% for the second.

test system: COLO 205; assay: Growth inhibition of human COLO 205 cells assessed as cell growth at 10 uM incubated for 48 hrs by sulforhodamine B assay relative to control; assay type: functional; conditions: read-out: Activity; in short: as §2

Compared with CC(=O)c1ccc2c(N)c(C(=O)Nc3ccccc3)sc2n1, Cc1cccc(NC(=O)c2sc3nc4c(cc3c2N)CN(Cc2ccccc2)CC4)c1 is lower in growth at 10 µM: 105% for the first, 104% for the second.

test system: LOX IMVI; assay: Growth inhibition of human LOX IMVI cells assessed as cell growth at 10 uM incubated for 48 hrs by sulforhodamine B assay relative to control; assay type: functional; conditions: read-out: Activity
In short: (§3)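 Submitted to the NCI Developmental Therapeutics Program for the NCI60 human tumour cell line panel. First screen at a single 10 µM concentration. Read-out is growth relative to untreated control cells set at 100%.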

First: CC(=O)c1ccc2c(N)c(C(=O)Nc3ccccc3)sc2n1
Second: Cc1cccc(NC(=O)c2sc3nc4c(cc3c2N)CN(Cc2ccccc2)CC4)c1
The growth at 10 µM of the first is higher: 105% for the first, 95.8% for the second.

test system: TK-10; assay: Growth inhibition of human TK-10 cells assessed as cell growth at 10 uM incubated for 48 hrs by sulforhodamine B assay relative to control; assay type: functional; conditions: read-out: Activity; in short: as §1

First: CC(=O)c1ccc2c(N)c(C(=O)Nc3ccccc3)sc2n1
Second: Cc1cccc(NC(=O)c2sc3nc4c(cc3c2N)CN(Cc2ccccc2)CC4)c1
The growth at 10 µM of the first is lower: 108% for the first, 114% for the second.

test system: SK-OV-3; assay: Growth inhibition of human SK-OV-3 cells assessed as cell growth at 10 uM incubated for 48 hrs by sulforhodamine B assay relative to control; assay type: functional; conditions: read-out: Activity; in short: as §1

First: CC(=O)c1ccc2c(N)c(C(=O)Nc3ccccc3)sc2n1
Second: Cc1cccc(NC(=O)c2sc3nc4c(cc3c2N)CN(Cc2ccccc2)CC4)c1
The growth at 10 µM of the first is higher: 106% for the first, 105% for the second.

test system: HT-29; assay: Growth inhibition of human HT-29 cells assessed as cell growth at 10 uM incubated for 48 hrs by sulforhodamine B assay relative to control; assay type: functional; conditions: read-out: Activity; in short: as §3

Compared with CC(=O)c1ccc2c(N)c(C(=O)Nc3ccccc3)sc2n1, Cc1cccc(NC(=O)c2sc3nc4c(cc3c2N)CN(Cc2ccccc2)CC4)c1 is higher in growth at 10 µM: 97.2% for the first, 100% for the second.

test system: SW-620; assay: Growth inhibition of human SW-620 cells assessed as cell growth at 10 uM incubated for 48 hrs by sulforhodamine B assay relative to control; assay type: functional; conditions: read-out: Activity; in short: as §1

First: CC(=O)c1ccc2c(N)c(C(=O)Nc3ccccc3)sc2n1
Second: Cc1cccc(NC(=O)c2sc3nc4c(cc3c2N)CN(Cc2ccccc2)CC4)c1
The growth at 10 µM of the first is higher: 99.4% for the first, 96.8% for the second.

test system: MDA-MB-231; assay: Growth inhibition of human MDA-MB-231 cells assessed as cell growth at 10 uM incubated for 48 hrs by sulforhodamine B assay relative to control; assay type: functional; conditions: read-out: Activity; in short: as §3

Going from CC(=O)c1ccc2c(N)c(C(=O)Nc3ccccc3)sc2n1 to Cc1cccc(NC(=O)c2sc3nc4c(cc3c2N)CN(Cc2ccccc2)CC4)c1, the growth at 10 µM rises from 112% to 113%.

test system: HCC 2998; assay: Growth inhibition of human HCC 2998 cells assessed as cell growth at 10 uM incubated for 48 hrs by sulforhodamine B assay relative to control; assay type: functional; conditions: read-out: Activity; in short: as §2

Compared with CC(=O)c1ccc2c(N)c(C(=O)Nc3ccccc3)sc2n1, Cc1cccc(NC(=O)c2sc3nc4c(cc3c2N)CN(Cc2ccccc2)CC4)c1 is lower in growth at 10 µM: 106% for the first, 104% for the second.

test system: 786-0; assay: Growth inhibition of human 786-0 cells assessed as cell growth at 10 uM incubated for 48 hrs by sulforhodamine B assay relative to control; assay type: functional; conditions: read-out: Activity; in short: as §2

Compared with CC(=O)c1ccc2c(N)c(C(=O)Nc3ccccc3)sc2n1, Cc1cccc(NC(=O)c2sc3nc4c(cc3c2N)CN(Cc2ccccc2)CC4)c1 is lower in growth at 10 µM: 97.9% for the first, 91.5% for the second.

test system: MCF7; assay: Growth inhibition of human MCF7 cells assessed as cell growth at 10 uM incubated for 48 hrs by sulforhodamine B assay relative to control; assay type: functional; conditions: read-out: Activity; in short: as §3

Compared with CC(=O)c1ccc2c(N)c(C(=O)Nc3ccccc3)sc2n1, Cc1cccc(NC(=O)c2sc3nc4c(cc3c2N)CN(Cc2ccccc2)CC4)c1 is lower in growth at 10 µM: 96.8% for the first, 95.9% for the second.

test system: RPMI-8226; assay: Growth inhibition of human RPMI-8226 cells assessed as cell growth at 10 uM incubated for 48 hrs by sulforhodamine B assay relative to control; assay type: functional; conditions: read-out: Activity; in short: as §1

Going from CC(=O)c1ccc2c(N)c(C(=O)Nc3ccccc3)sc2n1 to Cc1cccc(NC(=O)c2sc3nc4c(cc3c2N)CN(Cc2ccccc2)CC4)c1, the growth at 10 µM rises from 89% to 101%.

test system: SK-MEL-2; assay: Growth inhibition of human SK-MEL-2 cells assessed as cell growth at 10 uM incubated for 48 hrs by sulforhodamine B assay relative to control; assay type: functional; conditions: read-out: Activity; in short: as §1

Going from CC(=O)c1ccc2c(N)c(C(=O)Nc3ccccc3)sc2n1 to Cc1cccc(NC(=O)c2sc3nc4c(cc3c2N)CN(Cc2ccccc2)CC4)c1, the growth at 10 µM rises from 107% to 129%.

test system: NCI-H522; assay: Growth inhibition of human NCI-H522 cells assessed as cell growth at 10 uM incubated for 48 hrs by sulforhodamine B assay relative to control; assay type: functional; conditions: read-out: Activity; in short: as §3

Compared with CC(=O)c1ccc2c(N)c(C(=O)Nc3ccccc3)sc2n1, Cc1cccc(NC(=O)c2sc3nc4c(cc3c2N)CN(Cc2ccccc2)CC4)c1 is higher in growth at 10 µM: 103% for the first, 114% for the second.

test system: BT-549; assay: Growth inhibition of human BT-549 cells assessed as cell growth at 10 uM incubated for 48 hrs by sulforhodamine B assay relative to control; assay type: functional; conditions: read-out: Activity
In short: (§4)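 NCI Developmental Therapeutics Program NCI60 human tumour cell line panel, one-dose primary screen with every compound at 10 µM. Growth is expressed as % of untreated control cells (100%).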

First: CC(=O)c1ccc2c(N)c(C(=O)Nc3ccccc3)sc2n1
Second: Cc1cccc(NC(=O)c2sc3nc4c(cc3c2N)CN(Cc2ccccc2)CC4)c1
The growth at 10 µM of the first is higher: 108% for the first, 79% for the second.

test system: NCI-H23; assay: Growth inhibition of human NCI-H23 cells assessed as cell growth at 10 uM incubated for 48 hrs by sulforhodamine B assay relative to control; assay type: functional; conditions: read-out: Activity; in short: as §3

Compared with CC(=O)c1ccc2c(N)c(C(=O)Nc3ccccc3)sc2n1, Cc1cccc(NC(=O)c2sc3nc4c(cc3c2N)CN(Cc2ccccc2)CC4)c1 is higher in growth at 10 µM: 99.2% for the first, 100% for the second.

test system: K562; assay: Growth inhibition of human K562 cells assessed as cell growth at 10 uM incubated for 48 hrs by sulforhodamine B assay relative to control; assay type: functional; conditions: read-out: Activity; in short: as §3

Compared with CC(=O)c1ccc2c(N)c(C(=O)Nc3ccccc3)sc2n1, Cc1cccc(NC(=O)c2sc3nc4c(cc3c2N)CN(Cc2ccccc2)CC4)c1 is higher in growth at 10 µM: 95% for the first, 109% for the second.

test system: ACHN; assay: Growth inhibition of human ACHN cells assessed as cell growth at 10 uM incubated for 48 hrs by sulforhodamine B assay relative to control; assay type: functional; conditions: read-out: Activity; in short: as §4

CC(=O)c1ccc2c(N)c(C(=O)Nc3ccccc3)sc2n1 and Cc1cccc(NC(=O)c2sc3nc4c(cc3c2N)CN(Cc2ccccc2)CC4)c1 are the same in growth at 10 µM: 102% for the first, 102% for the second.

test system: SR; assay: Growth inhibition of human SR cells assessed as cell growth at 10 uM incubated for 48 hrs by sulforhodamine B assay relative to control; assay type: functional; conditions: read-out: Activity; in short: as §1

Compared with CC(=O)c1ccc2c(N)c(C(=O)Nc3ccccc3)sc2n1, Cc1cccc(NC(=O)c2sc3nc4c(cc3c2N)CN(Cc2ccccc2)CC4)c1 is higher in growth at 10 µM: 86.5% for the first, 95% for the second.

From ChEMBL document CHEMBL4715736, “Identification of anticancer agents based on the thieno[2,3-b]pyridine and 1H-pyrazole molecular scaffolds” (2016)
